According to PMC3171567 (Steroids, 2011):

Columns and labels:
human CYP17 = human CYP17 (Homo sapiens, UniProt P05093); conditions: read-out: CYP17 IC50; value for 5; cited from earlier work
LAPC-4 cells = assay: Cell proliferation / viability XTT assay, LAPC-4; type: cell-based; conditions: Homo sapiens, LAPC4, read-out: Cell growth inhibition GI50 LAPC-4
Summary of the method: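 Cells moved to steroid-free medium (phenol red-free RPMI, 5% dextran-coated charcoal-treated serum, 1% penicillin/streptomycin) 3 days before plating at 1.5 × 10^4 cells/well. After 24 h attachment, they were given steroid-free medium with ethanol vehicle, androgens and/or test compound, changed every three days. Viability was read by XTT absorbance on day 7. Each result is the average of at least three wells.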

[1] = system: prostate, seminal vesicles, and the testes; assay: Urogenital tissue weights in LAPC-4 xenograft mice; type: in vivo, male SCID mice; conditions: 31 days, 0.15 mmol/kg; 3 and 5 s.c. b.i.d., 4 and 5-acetate p.o.
Summary of the method: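 Male SCID mice, 4–6 weeks old, housed pathogen-free with food and water ad libitum. LAPC-4 cells were scraped into DPBS, pelleted and resuspended in Matrigel (10 mg/ml) at 2.0 × 10^7 cells/mL before inoculation. Vehicle was 0.3% HPC; test compounds were given at 0.15 mmol/kg. After 31 days of treatment, prostate, seminal vesicles and testes were excised and weighed and compared with vehicle controls.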

LAPC-4 xenografts = assay: LAPC-4 prostate cancer xenograft anti-tumor efficacy; type: in vivo, male SCID mice
LNCaP cells = assay: Cell proliferation / viability XTT assay, LNCaP; type: cell-based; conditions: Homo sapiens, read-out: Cell growth inhibition GI50 LNCaP

Sequence of human CYP17 (P05093 whole entry): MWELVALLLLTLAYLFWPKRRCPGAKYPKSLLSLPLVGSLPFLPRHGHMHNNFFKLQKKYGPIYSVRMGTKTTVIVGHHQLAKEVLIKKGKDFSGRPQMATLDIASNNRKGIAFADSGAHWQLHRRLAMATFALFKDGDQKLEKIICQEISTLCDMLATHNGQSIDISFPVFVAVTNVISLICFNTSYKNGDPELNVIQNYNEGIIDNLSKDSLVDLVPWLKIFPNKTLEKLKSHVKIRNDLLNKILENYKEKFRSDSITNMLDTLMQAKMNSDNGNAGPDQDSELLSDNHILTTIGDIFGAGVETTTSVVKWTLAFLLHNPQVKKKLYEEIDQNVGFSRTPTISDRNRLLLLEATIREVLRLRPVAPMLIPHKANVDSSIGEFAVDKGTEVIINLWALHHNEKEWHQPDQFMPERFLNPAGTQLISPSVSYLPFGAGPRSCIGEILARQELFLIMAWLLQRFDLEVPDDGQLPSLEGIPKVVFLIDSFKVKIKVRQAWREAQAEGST

C[C@]12CC[C@H](O)CC1=CC[C@@H]1[C@@H]2CC[C@]2(C)C(n3cnc4ccccc43)=CC[C@@H]12 [Compound 5, 3β-Hydroxy-17-(1H-benzimidazol-1-yl)androsta-5,16-dien]
IC50 (human CYP17): 0.047 µM | GI50 (LAPC-4 cells): 3.2 µM | prostate size/weight (in words) [1]: reduced the size of the prostate, although the reduction was not quite significant | seminal vesicles size/weight (in words) [1]: significantly reduced the size of the seminal vesicles and testes | testes size/weight (in words) [1]: significantly reduced the size of the seminal vesicles and testes | inhibition of growth of LAPC-4 tumors (in words) (LAPC-4 xenografts; first study, 0.15 mmol/kg s.c. b.i.d.): most effective therapy in inhibiting the growth of LAPC-4 tumors | average tumor volume on day 31 (in words) (LAPC-4 xenografts; first study, 0.15 mmol/kg s.c. b.i.d., vs control p = 0.0001, 4 p = 0.005, 3 p = 0.053, 5-acetate p = 0.006): smaller average tumor volume on day 31 | final tumor weights (in words) (LAPC-4 xenografts; first study, 31 days of treatment, vs control, 3, and castration, p < 0.05): significantly reduced | oral activity (in words) (LAPC-4 xenografts; preclinical studies): not orally active | effect on LAPC-4 tumor growth (in words) (LAPC-4 xenografts; third study, 0.15 mmol/kg s.c. once daily): did not have a significant effect on tumor growth | GI50 (LNCaP cells): 6 µM
